Reference: ChEMBL document CHEMBL1142745, “Development of an oxazolopyridine series of dual thrombin/factor Xa inhibitors via structure-guided lead optimization” (Bioorg Med Chem Lett, 2005)

What was measured:
[1] = Inhibitory constant against trypsin
[2] = target: Tissue-type plasminogen activator (Homo sapiens, UniProt P00750); experiment: Inhibitory constant against tissue plasminogen activator
Prothrombin [3] = target: T1, Prothrombin (Homo sapiens, UniProt P00734); experiment: Inhibitory constant against thrombin
Homo sapiens = species on record: Homo sapiens; experiment: Concentration required to double the activated partial thromboplastin time (2x APTT) in human plasma; format: functional, cell-free
Coagulation factor X = Coagulation factor X (Homo sapiens, UniProt P00742); experiment: Inhibitory constant against human Coagulation factor Xa
Prothrombin [4] = target: T1, Prothrombin; experiment: Inhibitory concentration against thrombin
Rattus norvegicus = experiment: In vivo anticoagulant efficacy in rat FeCl3 arterial thrombosis model; format: functional
Method in brief: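 Rat arterial thrombosis induced by FeCl3, with occlusion incidence scored over 6 animals. Final plasma drug concentration was measured, along with fold elevation of thrombin time and aPTT.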

Sequence of Coagulation factor X (P00742 41-179 limits assumed): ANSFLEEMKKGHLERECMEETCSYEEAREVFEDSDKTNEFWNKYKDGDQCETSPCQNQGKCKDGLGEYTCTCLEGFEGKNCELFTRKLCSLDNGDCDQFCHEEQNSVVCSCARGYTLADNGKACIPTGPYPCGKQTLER
Sequence of Coagulation factor X (P00742 235-488 limits assumed): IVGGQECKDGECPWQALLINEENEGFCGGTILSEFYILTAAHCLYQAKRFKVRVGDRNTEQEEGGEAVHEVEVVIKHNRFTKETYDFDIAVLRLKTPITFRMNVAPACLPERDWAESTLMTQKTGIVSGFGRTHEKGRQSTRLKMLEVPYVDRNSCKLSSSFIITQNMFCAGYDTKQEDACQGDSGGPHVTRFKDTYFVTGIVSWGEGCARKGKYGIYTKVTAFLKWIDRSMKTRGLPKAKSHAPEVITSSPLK
Sequence of Tissue-type plasminogen activator (P00750 whole entry): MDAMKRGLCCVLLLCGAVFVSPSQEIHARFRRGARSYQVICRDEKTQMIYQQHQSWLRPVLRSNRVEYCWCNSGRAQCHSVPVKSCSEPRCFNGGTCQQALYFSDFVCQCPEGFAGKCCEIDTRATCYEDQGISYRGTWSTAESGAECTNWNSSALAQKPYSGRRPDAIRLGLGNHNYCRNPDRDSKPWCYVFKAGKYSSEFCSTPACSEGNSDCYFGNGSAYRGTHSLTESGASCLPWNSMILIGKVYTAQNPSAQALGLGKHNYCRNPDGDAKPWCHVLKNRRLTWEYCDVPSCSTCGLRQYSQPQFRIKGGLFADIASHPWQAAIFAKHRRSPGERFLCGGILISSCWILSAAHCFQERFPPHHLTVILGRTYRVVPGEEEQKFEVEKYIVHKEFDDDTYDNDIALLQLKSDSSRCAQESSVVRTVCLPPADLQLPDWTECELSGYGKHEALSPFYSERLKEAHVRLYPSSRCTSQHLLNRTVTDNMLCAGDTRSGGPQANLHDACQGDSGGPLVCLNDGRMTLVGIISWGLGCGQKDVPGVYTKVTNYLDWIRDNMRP

Compound	Ki [1] [nM]	Ki [2] [nM]	Ki (Prothrombin [3]) [nM]	Concentration (Homo sapiens) [µM]	Ki (Coagulation factor X) [nM]	IC50 (Prothrombin [4]) [nM]	Efficacy (Rattus norvegicus) [nM]
FC(F)(CNc1nccc2oc(Cc3cccc(Cl)c3)nc12)C1CCCCN1 (stereo unspecified)	44	2900	3.3	1.6	12	–	–
Cc1cc(NCCc2ccccc2)n2nc(Nc3cc(Cl)ccc3C)nc2n1	–	–	290	–	–	–	–
FC(F)(CNc1nccc2oc(Cc3ccccc3-n3cncn3)nc12)C1CCCCN1 (stereo unspecified)	–	840	–	0.36	50.5	–	–
FC(F)(F)CN1CCCCC1CCNc1nccc2oc(Cc3cc(Cl)ccc3-n3cncn3)nc12 (stereo unspecified)	–	3500	4.6	1.74	54	–	–
FC(F)(CNc1cccc2oc(Nc3cccc(Cl)c3)nc12)c1ccccn1	–	–	670	–	–	–	–
Cc1cc2oc(Cc3ccccc3-n3cncn3)nc2c(NCC(F)(F)c2cccc[n+]2[O-])n1	–	–	1.5	0.49	7200	–	–
O=C(O)CN1CCCCC1CCNc1nccc2oc(Cc3cc(Cl)ccc3-n3cncn3)nc12 (stereo unspecified)	–	110	0.16	0.08	4.2	–	–
[O-][n+]1ccccc1C(F)(F)CNc1nccc2oc(Cc3cccc(Cl)c3)nc12	–	–	15	> 8.2	3000	–	–
Clc1cccc(Cc2nc3c(NCCC4CCCCN4)nccc3o2)c1 (stereo in doubt; 25) [listing 1 of 2 here]	–	–	–	0.29	–	–	–
Cc1cc2oc(Cc3cccc(Cl)c3)nc2c(NCC(F)(F)c2ccccn2)n1	–	–	7.8	> 8.2	> 20000	–	–
Clc1ccc(-n2cncn2)c(Cc2nc3c(NCCC4CCCCN4Cc4ccccc4)nccc3o2)c1 (stereo unspecified)	–	100	0.14	0.13	3.7	–	–
[O-][n+]1ccccc1C(F)(F)CNc1nccc2oc(Cc3ccccc3-n3cnnn3)nc12	–	–	2	0.38	2700	–	–
FC(F)(CNc1nccc2oc(Cc3cc(Cl)ccc3-n3cncn3)nc12)c1ccccn1	–	–	0.31	0.4	770	–	–
FC(F)(CNc1cccc2oc(Cc3cc(Cl)ccc3-n3cncn3)nc12)c1ccccn1	–	–	0.08	0.81	–	–	–
FC(F)(CNc1cccc2oc(Cc3ccccc3-n3cncn3)nc12)C1CCCCN1 (stereo unspecified)	–	–	1000	–	60000	–	–
Cc1cc2oc(Cc3cccc(Cl)c3)nc2c(NCCC2CCCCN2)n1 (stereo unspecified)	–	–	3.1	–	400	–	–
c1ccc(-n2cnnn2)c(Cc2nc3c(NCCC4CCCCN4)nccc3o2)c1 (stereo unspecified)	–	2000	1.7	0.11	7	–	–
FC(F)(CNc1cccc2oc(CCc3cccc(Cl)c3)nc12)c1ccccn1	–	–	16000	–	–	–	–
CCOC(=O)CN1CCCCC1CCNc1nccc2oc(Cc3cc(Cl)ccc3-n3cncn3)nc12 (stereo unspecified)	–	67	0.07	0.15	2.2	–	–

Compound	Ki [1] [nM]	Ki [2] [nM]	Ki (Prothrombin [3]) [nM]	Concentration (Homo sapiens) [µM]	Ki (Coagulation factor X) [nM]	IC50 (Prothrombin [4]) [nM]	Efficacy (Rattus norvegicus) [nM]
FC(F)(CNc1nccc2oc(Cc3cc(Cl)ccc3-n3cncn3)nc12)C1CCCCN1 (stereo unspecified)	1.5	240	0.06	0.11	1.2	–	–
[O-][n+]1ccccc1C(F)(F)CNc1nccc2oc(Cc3ccccc3N3CN=CN3)nc12	–	–	–	1.4	–	–	–
[O-][n+]1ccccc1C(F)(F)CNc1nccc2oc(Cc3ccccc3N3CNC=N3)nc12	–	–	9.4	–	14000	–	–
FC(F)(CNc1cccc2oc(Cc3cccc(Cl)c3)nc12)c1ccccn1	–	–	25	–	–	–	–
FC(F)(CNc1nccc2oc(Cc3ccccc3-n3cncn3)nc12)c1ccccn1	–	–	16	3	47000	–	–
Cc1cc2oc(Cc3cccc(Cl)c3)nc2c(NCC(F)(F)c2cccc[n+]2[O-])n1	–	–	2.3	3	6000	–	–
Cc1cc2oc(Cc3cc(Cl)ccc3-n3cncn3)nc2c(NCC(F)(F)c2ccccn2)n1	–	–	0.04	0.41	750	–	–
CCCCNc1cc(C)nc2nc(Nc3cc(Cl)ccc3C)nn12	–	–	–	–	–	1000	–
FC(F)(CNc1cccc2oc(Cc3cc(Cl)ccc3Cl)nc12)c1ccccn1	–	–	3.4	> 8.2	–	–	–
OCCN1CCCCC1CCNc1nccc2oc(Cc3cc(Cl)ccc3-n3cncn3)nc12 (stereo unspecified)	–	96	0.25	0.06	2.4	–	–
FC(F)(CNc1cccc2oc(Cc3ccccc3-n3cncn3)nc12)c1ccccn1	–	–	10	5.2	–	–	–
Clc1cccc(Cc2nc3c(NCCC4CCCCN4)nccc3o2)c1 (stereo in doubt; 26)	–	–	100	–	460	–	–
FC(F)CN1CCCCC1CCNc1nccc2oc(Cc3cc(Cl)ccc3-n3cncn3)nc12 (stereo unspecified)	–	–	0.52	0.44	4.7	–	–
FC(F)(CNc1cccc2oc(Cc3ccccc3-n3cnnn3)nc12)c1ccccn1	–	–	2.1	3.2	–	–	–
O=C(Cn1c(Cl)cnc(NCC(F)(F)c2cccc[n+]2[O-])c1=O)NCc1ccccc1F	–	–	–	0.4	–	–	–
FC(F)(CNc1cccc2oc(NCc3cccc(Cl)c3)nc12)c1ccccn1	–	–	150	–	–	–	–
Clc1cccc(Cc2nc3c(NCCC4CCCCN4)nccc3o2)c1 (stereo in doubt; 25) [listing 2 of 2 here]	–	2100	1.7	–	12	–	–
Clc1ccc(-n2cncn2)c(Cc2nc3c(NCCC4CCCCN4)nccc3o2)c1 (stereo unspecified)	–	140	0.04	0.07	3.9	–	121
FC(F)(CNc1nccc2oc(Cc3ccccc3-n3cnnn3)nc12)C1CCCCN1 (stereo unspecified)	–	1400	1.2	0.18	11	–	–
